Data set [1] concerns Bacillus subtilis. In words: Antibacterial activity against Bacillus subtilis ATCC 6633 using 100 uL of test compound after 24 hrs by agar well diffusion method. It counts as functional. Summed up:
(§1)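 Agar well diffusion. Nutrient agar was spread with bacterial suspension at 1×10⁸ CFU/mL, and 10 mm wells were cut. Wells were loaded with compound solution made at 200 mg per 1 mL DMSO. Plates were incubated 24 h at 37 °C and inhibition zones were measured. DMSO served as the negative control.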

In data set [2] the test system is Candida albicans. Nature of the data set: Antifungal activity against Candida albicans NRRL Y-477 using 100 uL of test compound after 48 hrs by agar well diffusion method. It counts as functional. Summed up:
(§2)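 Agar well diffusion. Sabouraud dextrose agar was spread with yeast or fungal suspension at 1×10⁶ CFU/mL, and 10 mm wells were cut. Wells were loaded with compound solution made at 200 mg per 1 mL DMSO. Plates were incubated 48 h at 28 °C and inhibition zones were measured. DMSO served as the negative control.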
(A growth-free zone around the sample is the usual read-out of agar diffusion tests.)

For data set [3], the system named is Bacillus subtilis. In words: Antibacterial activity against Bacillus subtilis ATCC 6633 after 24 hrs by two fold serial dilution method. It counts as functional.
Data set [4] concerns Saccharomyces cerevisiae. In words: Antifungal activity against Saccharomyces cerevisiae after 48 hrs by two fold serial dilution method. It counts as functional. In short, it runs like this: (§3)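 Two-fold serial broth dilution in a suitable broth, run only on compounds giving inhibition zones of at least 16 mm. Final concentrations were […]. Each 5 mL received 0.1 mL inoculum and was incubated 48 h at 28 °C. MIC was the lowest concentration without growth.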

In data set [5] the test system is Staphylococcus aureus. Nature of the data set: Antibacterial activity against Staphylococcus aureus ATCC 29213 using 100 uL of test compound after 24 hrs by agar well diffusion method. The format is functional. In short, it runs like this:
as §1

The subject of data set [6] is Micrococcus luteus. In words: Antibacterial activity against Sarcina lutea after 24 hrs by two fold serial dilution method. It counts as functional.
The test system of data set [7] is Saccharomyces cerevisiae. Nature of the data set: Antifungal activity against Saccharomyces cerevisiae using 100 uL of test compound after 48 hrs by agar well diffusion method. It counts as functional. Summed up: as §2
The test system of data set [8] is Pseudomonas aeruginosa. In words: Antibacterial activity against Pseudomonas aeruginosa ATCC 27953 after 24 hrs by two fold serial dilution method. It counts as functional.
Data set [9] has as its system Aspergillus niger. Nature of the data set: Antifungal activity against Aspergillus niger using 100 uL of test compound after 48 hrs by agar well diffusion method. The format is functional. Summed up: as §2
The subject of data set [10] is Klebsiella pneumoniae. Nature of the data set: Antibacterial activity against Klebsiella pneumoniae ATCC 13883 using 100 uL of test compound after 24 hrs by agar well diffusion method. The format is functional. Summed up: as §1
In data set [11] the test system is Priestia megaterium. In words: Antibacterial activity against Bacillus megaterium ATCC 9885 using 100 uL of test compound after 24 hrs by agar well diffusion method. The format is functional. In short, it runs like this: as §1
In data set [12] the test system is Candida albicans. Nature of the data set: Antifungal activity against Candida albicans NRRL Y-477 after 48 hrs by two fold serial dilution method. The format is functional. Summed up: as §3
For data set [13], the system named is Escherichia coli. In words: Antibacterial activity against Escherichia coli ATCC 25922 after 24 hrs by two fold serial dilution method. It counts as functional.
Data set [14] is described as follows: Antioxidant activity assessed as DPPH free radical scavenging activity by spectrophotometric assay. The format is physicochemical. Summed up:
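Sample solutions at several concentrations were added to 0.004% DPPH in methanol and incubated 60 min in the dark. Absorbance was read at 517 nm against a blank. Inhibition % = (A_blank − A_sample)/A_blank × 100, where the control contained all reagents except the test compound.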
For orientation: DPPH is a stable violet radical that fades when it is reduced.

Data set [15] concerns Micrococcus luteus. In words: Antibacterial activity against Sarcina lutea using 100 uL of test compound after 24 hrs by agar well diffusion method. It counts as functional. In short, it runs like this: as §1
Data set [16] relates to Escherichia coli. In words: Antibacterial activity against Escherichia coli ATCC 25922 using 100 uL of test compound after 24 hrs by agar well diffusion method. The format is functional. In short, it runs like this: as §1
For data set [17], the system named is Priestia megaterium. Nature of the data set: Antibacterial activity against Bacillus megaterium ATCC 9885 after 24 hrs by two fold serial dilution method. It counts as functional.
Data set [18] relates to Pseudomonas aeruginosa. In words: Antibacterial activity against Pseudomonas aeruginosa ATCC 27953 using 100 uL of test compound after 24 hrs by agar well diffusion method. It counts as functional. Summed up: as §1
The test system of data set [19] is Aspergillus niger. In words: Antifungal activity against Aspergillus niger after 48 hrs by two fold serial dilution method. It counts as functional. In short, it runs like this:
as §3

Data set [20] deals with Staphylococcus aureus. Nature of the data set: Antibacterial activity against Staphylococcus aureus ATCC 29213 after 24 hrs by two fold serial dilution method. The format is functional. Conditions: ATCC 29213, 24 h.
For data set [21], the system named is Klebsiella pneumoniae. Nature of the data set: Antibacterial activity against Klebsiella pneumoniae ATCC 13883 after 24 hrs by two fold serial dilution method. The format is functional.

In brackets after ≈: the same amount, converted by molar mass. Activity calls are given as the source filed them. No cut-off for these calls is given here.

By MIC is commonly meant the least concentration at which growth counts as inhibited. For orientation: IC50 means the midpoint of a concentration-inhibition curve. `CC(O)(Cc1cn(CC(=O)c2ccccc2)nn1)c1ccc(S(=O)(=O)c2ccccc2)cc1` (stereo not drawn): the “diameter of the inhibition zone (DIZ)” value in the data set with Bacillus subtilis [1] is recorded as 19 mm; in the data set with Candida albicans [2] it was 15 mm; in the data set with Staphylococcus aureus [5], 18 mm; in the data set on Saccharomyces cerevisiae [7], 14 mm; in the data set with Aspergillus niger [9] it was 32 mm; in the data set with Klebsiella pneumoniae [10], 13 mm. In addition, the “diameter of the inhibition zone (DIZ)” value is recorded as 15 mm with Priestia megaterium [11], 22 mm with Micrococcus luteus [15], 14 mm with Escherichia coli [16] and 19 mm in the data set with Pseudomonas aeruginosa [18]. The MIC against Bacillus subtilis [3] (ATCC 6633, 24 h) worked out at 200 µg/mL (≈ 433 µM); in the data set with Micrococcus luteus [6] it was 200 µg/mL (≈ 433 µM); with Pseudomonas aeruginosa [8] it was 200 µg/mL (≈ 433 µM); in the data set on Aspergillus niger [19], 50 µg/mL (≈ 108 µM); with Staphylococcus aureus [20] it was 200 µg/mL (≈ 433 µM). Also, the MIC entry in the data set on Saccharomyces cerevisiae [4], in the data set on Candida albicans [12], in the data set on Escherichia coli [13], in the data set with Priestia megaterium [17] and with Klebsiella pneumoniae [21] was “inactive” each time. Also, the IC50 in [14] worked out at 600 µg/mL (≈ 1300 µM).
For `O=S(=O)(c1ccccc1)c1ccc(C(O)Cc2cn(Cc3ccccc3)nn2)cc1` (stereo not drawn), the “diameter of the inhibition zone (DIZ)” value was 17 mm in the data set with Bacillus subtilis [1]; 19 mm in the data set on Candida albicans [2]; 19 mm in the data set with Staphylococcus aureus [5]; 17 mm in the data set with Saccharomyces cerevisiae [7]; 30 mm with Aspergillus niger [9]; 23 mm with Klebsiella pneumoniae [10]. Besides, the “diameter of the inhibition zone (DIZ)” value is on record as 14 mm in the data set with Priestia megaterium [11], 20 mm in the data set on Micrococcus luteus [15], 19 mm in the data set with Escherichia coli [16] and 20 mm in the data set with Pseudomonas aeruginosa [18]. The minimal inhibitory concentration (MIC) with Bacillus subtilis [3] (ATCC 6633, 24 h) came out at 200 µg/mL (≈ 477 µM); against Saccharomyces cerevisiae [4], 200 µg/mL (≈ 477 µM); against Micrococcus luteus [6] it was 200 µg/mL (≈ 477 µM); in the data set on Pseudomonas aeruginosa [8], 200 µg/mL (≈ 477 µM); against Candida albicans [12] (NRRL Y-477, 48 h), 200 µg/mL (≈ 477 µM); against Escherichia coli [13] (ATCC 25922, 24 h), 200 µg/mL (≈ 477 µM). Moreover, the MIC is 50 µg/mL (≈ 119 µM) with Aspergillus niger [19]; 200 µg/mL (≈ 477 µM) in the data set with Staphylococcus aureus [20]; 200 µg/mL (≈ 477 µM) in the data set on Klebsiella pneumoniae [21] (ATCC 13883, 24 h). The IC50 in data set [14] was found to be 200 µg/mL (≈ 477 µM). In addition, the MIC result in the data set with Priestia megaterium [17] is “inactive”.
`O=C(Cn1cc(CC(O)c2ccc(S(=O)(=O)c3ccccc3)cc2)nn1)c1ccc(Br)cc1` (stereo not drawn): the “diameter of the inhibition zone (DIZ)” value is recorded as 14 mm with Bacillus subtilis [1]; 20 mm in the data set with Candida albicans [2]; 22 mm in the data set with Staphylococcus aureus [5]; 17 mm in the data set with Saccharomyces cerevisiae [7]; 30 mm with Aspergillus niger [9]; 24 mm in the data set on Klebsiella pneumoniae [10]. Also, the “diameter of the inhibition zone (DIZ)” value was found to be 19 mm in the data set with Priestia megaterium [11], 20 mm in the data set on Micrococcus luteus [15], 22 mm in the data set on Escherichia coli [16] and 25 mm in the data set on Pseudomonas aeruginosa [18]. Moreover, the MIC result in the data set with Bacillus subtilis [3] is “inactive”. Moreover, the MIC against Saccharomyces cerevisiae [4] worked out at 200 µg/mL (≈ 380 µM); against Micrococcus luteus [6], 200 µg/mL (≈ 380 µM); in the data set with Pseudomonas aeruginosa [8], 100 µg/mL (≈ 190 µM); against Candida albicans [12] (NRRL Y-477, 48 h) it was 200 µg/mL (≈ 380 µM); against Escherichia coli [13] (ATCC 25922, 24 h), 200 µg/mL (≈ 380 µM); against Priestia megaterium [17] (ATCC 9885, 24 h), 200 µg/mL (≈ 380 µM). Also, the MIC with Aspergillus niger [19] stood at 50 µg/mL (≈ 95 µM); with Staphylococcus aureus [20], 200 µg/mL (≈ 380 µM); in the data set on Klebsiella pneumoniae [21] (ATCC 13883, 24 h), 100 µg/mL (≈ 190 µM). For the same molecule, the IC50 in [14] stood at 500 µg/mL (≈ 950 µM).

For the origin of these results see ChEMBL document CHEMBL3351505, “Ultrasound-assisted synthesis of novel 1,2,3-triazoles coupled diaryl sulfone moieties by the CuAAC reaction, and biological evaluation of them as antioxidant and antimicrobial agents” (Eur J Med Chem, 2014).
